Values after ≈ are worked out from the molar mass of the structure shown.
Legend:
[1] = system: Mycobacterium tuberculosis; assay: Antimycobacterial activity against Mycobacterium tuberculosis assessed as growth inhibition after 5 days by MABA/resazurin assay; assay type: functional; conditions: 120 h
[2] = Inhibition of Mycobacterium tuberculosis NDH-2 by UV spectrophotometry
Method in brief: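 Purified Mtb NDH-2 at 1 nM in 50 mM Hepes-NaOH pH 7.5 with 100 mM NaCl, 0.008% Brij-35 and 300 μM NADH; reaction started with 50 μM menadione, run 1 h at 37 °C. NADH oxidation followed as fall in absorbance at 340 nm. Screening at 20 μM, then concentration-response for IC50.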

[3] = Partition coefficient, log D of the compound; assay type: physicochemical; conditions: octanol/water
[4] = Solubility of the compound in 0.1 M phosphate buffer after 24 hrs by UV/MS analysis; assay type: physicochemical
Method in brief: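 Solubility measured in presence of 2% (v/v) DMSO.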

[5] = Intrinsic clearance in mouse microsomes assessed per mg protein at 100 uM by HPLC analysis; assay type: ADME, Microsome
[6] = Toxicity in RBC assessed as hemolysis; assay type: cell-based; conditions: erythrocyte
Saccharomyces cerevisiae = assay: Antimicrobial activity against Saccharomyces cerevisiae; assay type: organism-based
[7] = Fraction unbound in plasma at 20 uM after 18 hrs by equilibrium dialysis method; assay type: ADME, cell-free

Structure (SMILES) | MIC [1] | IC50 [2] | logD [3] | solubility at 24 h [4] | microsomal CLint at 100 µM [5] | MHC [6] | MIC (Saccharomyces cerevisiae) | fraction unbound at 18 h, 20 µM [7]
Cc1cccc(-c2cc(Nc3ccc4nccc(N)c4c3)nc(N)n2)c1 | 48.9 µM (≈ 16.7 µg/mL) | 10800 nM |  |  |  |  |  | 
Nc1nc(Nc2ccc3nc(-c4ccc(F)cc4)cc(N)c3c2)cc(-c2ccc(C(F)(F)F)cc2)n1 | 2.88 µM (≈ 1.41 µg/mL) | 81 nM | 2.16 | 2450 µM (≈ 1200 µg/mL) | < 4 µL/min/mg | > 32 µg/mL | > 32 µg/mL | 
Nc1nc(Nc2ccc3nc(-c4ccc(F)cc4)cc(N)c3c2)cc(-c2ccc(F)cc2)n1 | 1.14 µM (≈ 0.502 µg/mL) | 53 nM | 3.06 | 12 µM (≈ 5.29 µg/mL) |  | > 32 µg/mL | > 32 µg/mL | 0.0249
Nc1nc(Nc2ccc3nc(-c4ccc(F)cc4)cc(N)c3c2)cc(-c2ccccn2)n1 | 9.45 µM (≈ 4 µg/mL) | 133 nM |  |  |  |  |  | 
Nc1nc(Nc2ccc3nc(-c4ccc(F)cc4)cc(N)c3c2)cc(-c2ccccc2)n1 | 1.67 µM (≈ 0.706 µg/mL) | 73 nM |  |  |  |  |  | 
COc1ccccc1-c1cc(Nc2ccc3nc(-c4ccc(F)cc4)cc(N)c3c2)nc(N)n1 | 4.42 µM (≈ 2 µg/mL) | < 620 nM |  |  |  |  |  | 
COc1cccc(-c2cc(N)c3cc(Nc4cc(-c5ccc(Cl)cc5)nc(N)n4)ccc3n2)c1 | 2.13 µM (≈ 0.999 µg/mL) | < 260 nM |  |  |  |  |  | 
CCc1cc(Nc2ccc3nc(-c4ccc(F)cc4)cc(N)c3c2)nc(N)n1 | 15.1 µM (≈ 5.66 µg/mL) | 2400 nM |  |  |  |  |  | 
Nc1nc(Nc2ccc3nc(-c4ccc(F)cc4)cc(N)c3c2)cc(-c2ccccc2F)n1 | 3.21 µM (≈ 1.41 µg/mL) | 187 nM |  |  |  |  |  | 
Nc1nc(Nc2ccc3nc(-c4ccc(F)cc4)cc(N)c3c2)cc(-c2cccc(Cl)c2)n1 | 2.19 µM (≈ 1 µg/mL) | 50 nM | 3.06 | 15 µM (≈ 6.85 µg/mL) |  | > 32 µg/mL | > 32 µg/mL | 
Cc1cccc(-c2cc(Nc3ccc4nc(-c5ccc(F)cc5)cc(N)c4c3)nc(N)n2)c1 | < 0.81 µM | 96 nM | 3.18 | 70 µM (≈ 30.6 µg/mL) |  | > 32 µg/mL | > 32 µg/mL | 0.0144
Cn1ccc(-c2cc(Nc3ccc4nc(-c5ccc(F)cc5)cc(N)c4c3)nc(N)n2)n1 | 53.1 µM (≈ 22.6 µg/mL) | 1380 nM |  |  |  |  |  | 
Nc1nc(Nc2ccc3nc(-c4ccc(F)cc4)cc(N)c3c2)cc(-c2ccc(Cl)cc2)n1 | 1.91 µM (≈ 0.873 µg/mL) | 43 nM | 3 | 6 µM (≈ 2.74 µg/mL) | 13.4 µL/min/mg | > 32 µg/mL | > 32 µg/mL | 0.008
CC(C)c1cc(Nc2ccc3nc(-c4ccc(F)cc4)cc(N)c3c2)nc(N)n1 | 7.28 µM (≈ 2.83 µg/mL) | 1470 nM |  |  |  |  |  | 
Nc1nc(Nc2cnc3ccccc3c2)cc(-c2ccc(C(F)(F)F)cc2)n1 | 66.6 µM (≈ 25.4 µg/mL) | 2050 nM |  |  |  |  |  | 
Cc1cc(Nc2ccc3nc(C)ccc3c2)nc(C)n1 | > 121 µM | > 100000 nM |  |  |  |  |  | 
Cc1cc(Nc2ccc3nc(-c4ccc(F)cc4)cc(N)c3c2)nc(N)n1 | 22.2 µM (≈ 8 µg/mL) | 601 nM |  |  |  |  |  | 
Nc1nc(Nc2cnc3ccccc3c2)cc(-c2cccc(Cl)c2)n1 | > 73 µM | 5770 nM |  |  |  |  |  | 

From ChEMBL document CHEMBL2150948, “Quinolinyl Pyrimidines: Potent Inhibitors of NDH-2 as a Novel Class of Anti-TB Agents” (ACS Med Chem Lett, 2012)
